Bioassay records deposited in PubChem by several laboratories.
Shown are actives, neighbours in structure and some others; about 1.4% of the full set was active somewhere.
SUMO Mot1 rescue: SUMOylation pathway inhibition by Mot1-301 growth rescue. 320,000 compounds, 1% hits. S. cerevisiae Mot1-301 growth rescue, ATP luminescence, 38.5C; percent above DMSO median, 100 means doubled. AID 2716. growth rescue, % at 18.8 µM;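 active means every valid replicate shows activation above 250% relative to neutral control wells; inactive means the rest, any valid replicate at or below 250%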;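 further: OY570 slx delta 5 strain wells were the positive control but not used for scaling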
JMJD2C inh: blocks human GASC-1 demethylase activity; 330,000 compounds, 0.069% hits; inhibition, % at 2.35 µM; GST-JMJD2C(1-420) H3K9me3 demethylation, DELFIA europium; AID 2099; Q9H3R0;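 active means more than half of a compound's replicate wells show inhibition beyond 50%, single wells judged on their own value; inconclusive means some, but no more than half, of replicates pass 50% inhibition; inactive means no replicate passes 50% inhibition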;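 further: signal counts dimethyl H3K9 product captured on neutravidin plate; 0% = median of DMSO wells and 100% = 0.3 times that DMSO median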
Target sequence (Q9H3R0 1-420 limits assumed): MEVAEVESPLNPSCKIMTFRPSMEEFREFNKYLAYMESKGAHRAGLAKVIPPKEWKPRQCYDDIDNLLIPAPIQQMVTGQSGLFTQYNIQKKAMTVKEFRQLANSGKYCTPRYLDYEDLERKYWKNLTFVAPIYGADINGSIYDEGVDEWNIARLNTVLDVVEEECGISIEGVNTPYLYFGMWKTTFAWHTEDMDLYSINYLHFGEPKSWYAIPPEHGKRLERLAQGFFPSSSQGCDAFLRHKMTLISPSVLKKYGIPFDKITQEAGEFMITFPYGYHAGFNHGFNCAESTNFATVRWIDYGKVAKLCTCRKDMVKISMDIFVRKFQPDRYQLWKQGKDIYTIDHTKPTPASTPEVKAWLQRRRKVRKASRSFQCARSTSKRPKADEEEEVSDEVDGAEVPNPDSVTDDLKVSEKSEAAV
HIF act: HIF pathway transcriptional activation; U2OS HRE-luciferase reporter, luminescence; normalized: DMSO 0%, desferrioxamine 100%; activation, % at 7.5 µM (by protocol); 300,000 compounds, 0.32% hits; AID 1910;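 active means mean activation of at least 10% of the iron chelator positive control signal, with at least half of replicates also reaching 10%; inconclusive means mean and replicate majority disagree about reaching 10%; inactive means mean and most replicates under 10%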
T cell HTS: modulates CD8 T cell binding to vesicles. 2C CD8+ T cell-vesicle binding, flow cytometry; active compounds read low. response (vesicle binding), % at 7 µM. 330,000 compounds, 0.068% hits. AID 2052;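 active means response, share of CD8 T cells binding vesicles, and their 90th percentile fluorescence all below set limits, cut at about 80% in these data, passing the limit was not always enough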;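 further: values below 100% mean blocked vesicle binding to the CD8+ T cells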
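Test system: purified 2C TCR transgenic mouse naive CD8+ T cells. Probe or stimulus: QL9-peptide-loaded Drosophila micro-vesicles bearing Ld, ICAM-1 and B7-1. Incubation: binding step 1.5 h, 37 °C, antibody labelling 20 min, ice. Measured by: flow cytometry of vesicle-bound cells.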
Numbers without * were called inactive; i = inactive; ? = inconclusive; nt = no result shown; + = active, no number.

SMILES	SUMO Mot1 rescue	JMJD2C inh	HIF act	T cell HTS
CCCCC(=O)NC(c1ccccc1OC)c1ccc2cccnc2c1O (centres undefined)	-3	-16	63*	150
CN(C)C(=O)c1sccc1Oc1ccc(F)cc1[N+](=O)[O-]	-1	-18	0	240
C[C@H]1[C@H](C)CC[C@]2(C(=O)O)CC[C@]3(C)C(=CC[C@@H]4[C@@]5(C)C[C@@H](O)[C@H](O)C(C)(C)[C@@H]5CC[C@]43C)[C@H]12	510*	-6	0	771
O=C(NCC1CCCO1)/C(=C\c1ccc(Cl)cc1)NC(=O)c1ccccc1 (centres undefined)	-2	2	0	374
Cc1ccccc1C(=O)c1cccn1CC(=O)NCCCN1CCc2ccccc2C1	12	-2	0	446
Cc1cc2c(cc1S(=O)(=O)N1CCN(c3cccc(C)c3C)CC1)OCCN2C	-4	12	0	570
C[C@H](CO)N1C[C@H](C)[C@@H](CN(C)C(=O)Nc2ccccc2)Oc2ccc(NC(=O)CCC(F)(F)F)cc2C1=O	11	-4	nt	432
N#Cc1ccc(OCC(=O)NCC(c2cccs2)N2CCOCC2)cc1 (centres undefined)	0	12	0	144
O=C(CN1CCN(Cc2ccccc2)CC1)Nc1ccc(N2CCOCC2)cc1	13	4	0	274
Cn1nc(C(F)(F)F)cc1C(=O)NC1CCCCCC1	0	1	237*	307
Cc1ccc(N=C2N=C(N)c3ccccc32)cc1C	3	3	2	761
O=C(NCc1ccccc1)C1CC(=O)N(C2CCCCC2)C1 (centres undefined)	318*	-39	0	399
C/C(=N\Nc1ccccc1)c1c(O)cc(C)oc1=O	324*	25	0	252
Nc1ccccc1-n1cccc1	315*	1	0	137
Cc1ccc(N2C(=O)CC(Sc3cccs3)C2=O)cc1 (centres undefined)	320*	0	0	140
CCOC(=O)C1CCN(C(=O)c2cc(S(=O)(=O)N3CCOCC3)c(Cl)cc2Cl)CC1	285*	0	0	436
O=C(Nc1ncccc1O)c1ccc(S(=O)(=O)Nc2ccccc2)cc1	-11	9	72*	160
O=C(N/N=C/c1sc2ccccc2c1O)c1cccc2ccccc12	-4	1	12*	438
COc1cc(/C=N/NC(=O)c2nnn(-c3nonc3N)c2-c2cccs2)ccc1O	-4	4	-1	120
COc1ncccc1C(=O)N1CCCC(N2CCN(c3cccc(Cl)c3)CC2)C1 (centres undefined)	1	-2	1	259
C=CCN1C(=O)c2cccc3c(N4CCCCC4)ccc(c23)C1=O	-8	0	2	212
CCCCn1c(N)c(N(CC(C)C)C(=O)CSCC(=O)Nc2ccc(C)cc2)c(=O)[nH]c1=O	-11	8	nt	720
CCOC(=O)c1cc2c(ccn2C)n1CC(=O)N1CCN(c2ccccc2)CC1	230	-9	288*	nt
O=C(Cc1ccc(Cl)cc1)OCC(=O)N1CCCCCC1	6	1	nt	61*
Clc1ccc(N=c2ssnc2Cl)cc1	340*	?	-1	450
SMILES	SUMO Mot1 rescue	JMJD2C inh	HIF act	T cell HTS
S=C(NCc1ccc(Cl)cc1Cl)NC1CCCCC1	645*	-17	0	201
Cc1ccc(C(=O)Nc2ccc(S(=O)(=O)NCc3ccco3)cc2)cc1	128	10	2	313
Cc1onc(-c2ccccc2)c1NC(=O)N(Cc1ccccc1)C(C)C	5	-48	55*	114
CCOC(=O)c1nc(C)sc1-c1ccnn1S(=O)(=O)c1cccc(Cl)c1	6	16	0	143
COc1cccc(N2C(=O)CC(c3c[nH]c4ccccc34)C2=O)c1 (centres undefined)	-6	7	1	263
Cc1ccc2nc(Cl)c3nnnn3c2c1	382*	8	0	253
CCc1ccc(CCC(=O)Nc2sc3c(c2C#N)CCCC3)o1	-2	51*	-1	382
Cc1ccc(S(=O)(=O)N2[C@@H](c3ccc(Cl)c(Cl)c3)C(C(=O)O)=C[C@H]2C(C)(C)C)cc1	312*	38	nt	385
COc1ccc(-c2nc3ccccc3nc2-c2ccc(OC)c(OC)c2)cc1OC	4	0	0	560
COc1ccccc1CNC(=O)C1CCC(CNS(=O)(=O)c2ccc(F)cc2)CC1 (centres undefined)	412	2	0	137
Cc1ccc(C(=O)NNC(=O)C(NC(=O)c2cccc(C)c2)C(C)C)cc1 (centres undefined)	-15	0	nt	600
COc1ccc(CC(=O)NCC2CCCN(Cc3cccc(SC)c3)C2)cc1 (centres undefined)	-10	-3	-15	186
Oc1ccc(/C=N/Nc2ncc(Br)cn2)c(O)c1	1	30	19*	621
CCN1C(=O)[C@H]2[C@@H](c3ccc(-c4ccc(OC)cc4)cc3)N3CCC[C@@]3(C(=O)OC)[C@H]2C1=O	-5	-6	1	539
CC(=O)N(CC(C)(C)CC=C(C)C)c1ccccc1	638*	3	0	199
CCN(Cc1ccccc1)C(=O)CCNS(=O)(=O)c1ccc2c(c1)CC(C)N2C(C)=O (centres undefined)	7	16	69*	290
Cc1ccc(C)n1-c1ccc(N2CCOCC2)cc1	-2	nt	0	236
Cc1cccn2c(=O)nc(SCC(=O)c3ccccc3)nc12	-3	6	0	240
CCC1CC(C(=O)Nc2ccccc2)C(=O)O1 (centres undefined)	301*	-11	0	452
COc1ccc(NC(=O)c2cccn(CC=C(C)C)c2=O)cc1	331*	2	2	191
CC(C)c1ccc(-c2nnc(SCC(=O)NC3CC3)n2C)cc1	9	nt	0	168
CCOc1cccnc1Sc1ccccc1	29	1	0	563
O=C(O)Cn1cc(/C=N/NC(=O)c2cc3cc(Br)ccc3o2)c2ccccc21	+	14	1	159
CSc1ccccc1NC(=O)CN(Cc1ccccc1)S(C)(=O)=O	287*	2	0	268
CC1CCc2c(C(=O)OCC(=O)Nc3cccc(S(=O)(=O)N4CCCCCC4)c3)csc2C1 (centres undefined)	-2	0	0	377
SMILES	SUMO Mot1 rescue	JMJD2C inh	HIF act	T cell HTS
CC(=O)Nc1ccc2c(c1)CCCC2=O	343	2	9.6*	320
O=c1cc(-c2ccc(O)c(O)c2)oc2c(C3O[C@H](CO)[C@@H](O)[C@H](O)[C@H]3O)c(O)cc(O)c12 (some centres undefined)	9	64*	0	403
COc1ccc(CN2CSC(=S)N(Cc3ccc(OC)cc3)C2)cc1	328*	-9	0	245
CCCCn1c(N)c(N(Cc2ccccc2OC)C(=O)CN2C(=O)NC(C)(c3ccccc3)C2=O)c(=O)[nH]c1=O (centres undefined)	5	2	0	230
COc1ccc(NC(=O)c2ccccc2NS(=O)(=O)c2ccc(C)cc2)c([N+](=O)[O-])c1	823*	6	0	87
CCC(=O)Nc1ccc2c(c1)C(=O)N(C)C2=O	i	5	0	199
CN(C)c1ccc2c(c1)Sc1cc(N(C)C)ccc1N2C(=O)c1ccccc1	17	0	1	77
